The values that follow come from ChEMBL document CHEMBL5046221, “Identification of Pyrimidine-Based Lead Compounds for Understudied Kinases Implicated in Driving Neurodegeneration” (J Med Chem, 2022).

In data set [1] the target is T1, Macrophage colony-stimulating factor 1 receptor (Homo sapiens, UniProt P07333). The data set can be described thus: Inhibition of NanoLuc-fused CSF1R (unknown origin) expressed in HEK293 cells incubated for 2 hrs by NanoBRET assay. Type of data set: cell-based. (In general: Bioluminescence resonance energy transfer reports proximity on the nanometre scale.)
Data set [2] deals with Receptor tyrosine-protein kinase erbB-2 (Homo sapiens, UniProt P04626). The data set can be described thus: Inhibition of recombinant human ERBB2 (676 to 1255 residues) using poly(Glu:Tyr) as substrate incubated for 40 mins in presence of [gamma-33P-ATP] by radiometric scintillation assay. A digest of the protocol: (§1)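 Eurofins radiometric enzymatic assay with ATP at Km for each kinase. IC50 was derived from a 9-point dose–response curve run in duplicate.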

Data set [3] concerns the target T2, Non-receptor tyrosine-protein kinase TYK2 (Homo sapiens, UniProt P29597). The data set can be described thus: Inhibition of human TYK2 (875 to end residues) using GGMEDIYFEFMGGKKK as substrate measured after 40 mins in presence of [gamma33P]ATP by radiometric scintillation counting method. A digest of the protocol:
as §1

A short description of data set [4]: Inhibition of human TTBK1 (1 to 479 residues) using Casein as substrate measured after 40 mins in presence of [gamma33P]ATP by scintillation counting method. Put shortly:
(§2)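 Eurofins radiometric kinase assay run at ATP equal to Km for each kinase. 9-point dose–response in duplicate gives the IC50.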

Data set [5] addresses T3, Serine/threonine-protein kinase TBK1 (Homo sapiens, UniProt Q9UHD2).
T3 sequence (Q9UHD2 whole entry): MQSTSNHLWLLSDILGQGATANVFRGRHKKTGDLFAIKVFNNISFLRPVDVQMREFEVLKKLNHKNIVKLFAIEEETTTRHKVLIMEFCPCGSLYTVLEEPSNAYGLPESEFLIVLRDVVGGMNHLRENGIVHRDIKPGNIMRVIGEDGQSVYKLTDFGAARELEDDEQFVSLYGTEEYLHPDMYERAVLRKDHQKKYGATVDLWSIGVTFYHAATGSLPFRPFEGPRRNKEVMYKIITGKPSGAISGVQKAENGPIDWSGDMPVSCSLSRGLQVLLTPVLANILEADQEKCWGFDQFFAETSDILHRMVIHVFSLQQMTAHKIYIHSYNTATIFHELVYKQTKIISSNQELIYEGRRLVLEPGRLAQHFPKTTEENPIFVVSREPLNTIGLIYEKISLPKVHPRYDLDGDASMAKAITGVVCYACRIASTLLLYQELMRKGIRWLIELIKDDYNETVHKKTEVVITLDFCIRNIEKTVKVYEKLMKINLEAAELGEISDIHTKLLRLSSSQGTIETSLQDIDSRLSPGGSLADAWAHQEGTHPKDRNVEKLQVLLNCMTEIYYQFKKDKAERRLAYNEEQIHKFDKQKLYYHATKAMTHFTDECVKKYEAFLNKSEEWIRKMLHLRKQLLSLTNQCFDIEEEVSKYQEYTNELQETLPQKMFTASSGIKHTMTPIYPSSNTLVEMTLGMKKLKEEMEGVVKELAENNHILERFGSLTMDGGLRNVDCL
As to the kind of experiment: Displacement of tracer K5 from NLuc fused TBK1 (unknown origin) expressed in HEK293 cells by NanoBRET assay. Type of data set: cell-based. Put shortly:
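HEK293 cells grown in DMEM with 10% FBS at 37 °C, 5% CO2. NanoBRET assay run in dose–response per manufacturer's protocol with tracer K-5 at 0.5 μM. SEM calculated for assays run more than once.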

For data set [6], the target named is T4, Serine/threonine-protein kinase 17A (Homo sapiens, UniProt Q9UEE5).
T4 sequence (Q9UEE5 whole entry): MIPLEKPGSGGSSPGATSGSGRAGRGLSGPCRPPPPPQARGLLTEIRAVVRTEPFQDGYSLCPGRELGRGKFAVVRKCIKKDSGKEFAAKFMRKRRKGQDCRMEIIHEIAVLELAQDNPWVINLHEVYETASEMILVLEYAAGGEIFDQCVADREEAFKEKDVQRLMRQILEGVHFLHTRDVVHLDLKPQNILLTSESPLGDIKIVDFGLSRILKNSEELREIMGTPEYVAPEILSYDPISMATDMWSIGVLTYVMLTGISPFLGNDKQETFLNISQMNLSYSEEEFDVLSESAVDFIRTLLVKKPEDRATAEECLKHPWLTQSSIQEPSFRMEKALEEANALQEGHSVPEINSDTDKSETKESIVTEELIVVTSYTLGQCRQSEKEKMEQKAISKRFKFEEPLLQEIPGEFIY
As to the kind of experiment: Displacement of tracer K9 from NLuc fused DRAK1 (unknown origin) expressed in HEK293 cells by NanoBRET assay. Type of data set: cell-based.

The target in data set [7] is Tyrosine-protein kinase JAK2 (Homo sapiens) (UniProt O60674). The data set can be described thus: Inhibition of recombinant human JAK2 (808 to end residues) using KTFCGTPEYLAPEVRREPRILSEEEQEMFRDFDYIADWC as substrate at 1 uM incubated for 40 mins in presence of [gamma-33P-ATP] by radiometric scintillation assay relative to control. Put shortly:
(§3)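 Eurofins radiometric kinase assay with ATP at Km for each kinase. Compound was tested at a single 1 μM concentration in duplicate, and the result is reported as percent of control.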

Data set [8] has as its target MAP/microtubule affinity-regulating kinase 3 (Homo sapiens, UniProt P27448). The data set can be described thus: Displacement of tracer K9 from NLuc fused MARK3 (unknown origin) expressed in HEK293 cells by NanoBRET assay. Type of data set: cell-based.
The nature of data set [9]: Effective permeability in PBS at 7.4 incubated for 5 hrs by PAMPA analysis. Type of data set: ADME. The note with it: pH 7.4, 5 h. Put shortly: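 PAMPA: DMSO stocks were diluted in PBS pH 7.4 and placed in the donor compartment, with PBS pH 7.4 in the acceptor, for 5 h. Both compartments were quantified by CLND against a calibration curve, with background nitrogen correction. Effective permeability was calculated from donor and acceptor concentrations using measured rather than assumed solubility.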
A general note: PAMPA measures passive passage across an artificial lipid membrane.

Data set [10] concerns the target T2, Non-receptor tyrosine-protein kinase TYK2. The data set can be described thus: Inhibition of NanoLuc-fused TYK2 (unknown origin) expressed in HEK293 cells incubated for 2 hrs by NanoBRET assay. Type of data set: cell-based. A digest of the protocol: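 Cellular NanoBRET target-engagement assays were run by Carna Biosciences to the manufacturer's protocol. Dose–response was in singlicate, with compounds tested at concentrations up to 10 μM.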

Data set [11] concerns the target T5, MAP/microtubule affinity-regulating kinase 4 (Homo sapiens, UniProt Q96L34).
T5 sequence (Q96L34 whole entry): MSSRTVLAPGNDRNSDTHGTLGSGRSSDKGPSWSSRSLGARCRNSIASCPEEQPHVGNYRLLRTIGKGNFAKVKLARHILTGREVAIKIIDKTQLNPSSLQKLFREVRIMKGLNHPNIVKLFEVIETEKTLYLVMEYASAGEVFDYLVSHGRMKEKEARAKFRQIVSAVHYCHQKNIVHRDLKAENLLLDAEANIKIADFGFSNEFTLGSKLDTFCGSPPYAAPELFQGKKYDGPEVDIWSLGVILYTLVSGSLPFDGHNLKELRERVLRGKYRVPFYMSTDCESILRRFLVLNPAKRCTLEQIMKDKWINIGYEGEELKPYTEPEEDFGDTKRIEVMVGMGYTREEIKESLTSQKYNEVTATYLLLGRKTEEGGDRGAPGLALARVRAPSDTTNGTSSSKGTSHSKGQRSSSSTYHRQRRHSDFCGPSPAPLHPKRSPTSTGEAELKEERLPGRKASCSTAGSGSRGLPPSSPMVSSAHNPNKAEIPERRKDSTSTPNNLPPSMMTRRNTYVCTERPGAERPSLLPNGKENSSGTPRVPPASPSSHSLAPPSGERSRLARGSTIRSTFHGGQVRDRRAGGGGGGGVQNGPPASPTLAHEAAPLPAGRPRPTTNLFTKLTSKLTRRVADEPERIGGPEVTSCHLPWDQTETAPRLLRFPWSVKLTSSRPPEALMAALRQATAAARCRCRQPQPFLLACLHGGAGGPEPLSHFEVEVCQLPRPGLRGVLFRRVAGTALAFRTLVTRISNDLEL
The data set can be described thus: Displacement of tracer K5 from NLuc fused MARK4 (unknown origin) expressed in HEK293 cells by NanoBRET assay. Type of data set: cell-based.

In data set [12] the target is T1, Macrophage colony-stimulating factor 1 receptor. As to the kind of experiment: Inhibition of recombinant human FMS (538 to end residues) using KKKSPGEYVNIEFG as substrate measured after 40 mins in presence of [gamma33P]ATP by radiometric scintillation counting method. A digest of the protocol:
as §2

Data set [13] can be described thus: Kinetic solubility of compound in PBS at pH 7.4 incubated for 24 hrs by chemiluminscent nitrogen detection method. Type of data set: physicochemical. The note with it: buffer, pH 7.4, 24 h. Put shortly: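 Filtrates were quantified by total chemiluminescent nitrogen determination against a calibration curve, with correction for background nitrogen from DMSO and medium.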

For data set [14], the target named is MAP kinase-interacting serine/threonine-protein kinase 2 (Homo sapiens, UniProt Q9HBH9). As to the kind of experiment: Inhibition of full length recombinant human MKNK2 using myelin basic protein as substrate incubated for 40 mins in presence of [gamma-33P-ATP] by radiometric scintillation assay. A digest of the protocol: as §2
In data set [15] the target is Serine/threonine-protein kinase 32B (Homo sapiens, UniProt Q9NY57). The data set can be described thus: Inhibition of full length recombinant human YANK2 using casein as substrate incubated for 120 mins in presence of [gamma-33P-ATP] by radiometric scintillation assay. A digest of the protocol: as §1
For data set [16], the target named is T6, Serine/threonine-protein kinase 17B (Homo sapiens) (UniProt O94768).
T6 sequence (whole entry): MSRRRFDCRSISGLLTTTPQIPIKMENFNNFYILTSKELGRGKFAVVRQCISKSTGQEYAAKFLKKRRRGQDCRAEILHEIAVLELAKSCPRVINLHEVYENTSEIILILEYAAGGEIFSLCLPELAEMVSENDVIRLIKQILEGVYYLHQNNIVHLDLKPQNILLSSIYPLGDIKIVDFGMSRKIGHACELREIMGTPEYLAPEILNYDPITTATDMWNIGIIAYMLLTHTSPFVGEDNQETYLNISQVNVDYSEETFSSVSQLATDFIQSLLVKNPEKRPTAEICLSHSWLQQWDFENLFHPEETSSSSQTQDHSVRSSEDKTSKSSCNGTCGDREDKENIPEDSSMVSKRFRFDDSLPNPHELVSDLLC
As to the kind of experiment: Inhibition of full length recombinant human DRAK2 using KKRPQRRYSNVF as substrate at 1 uM incubated for 120 mins in presence of [gamma-33P-ATP] by radiometric scintillation assay relative to control. Put shortly: as §3

Data set [17] addresses T4, Serine/threonine-protein kinase 17A. As to the kind of experiment: Inhibition of recombinant human DRAK1 using KKLNRTLSFAEPG as substrate after 40 mins in presence of [gamma-33ATP] by scintillation counting based radiometry assay. Put shortly: as §2
For data set [18], the target named is BMP-2-inducible protein kinase (Homo sapiens, UniProt Q9NSY1). As to the kind of experiment: Residual activity of human BMP2K at 1 uM using peptide as substrate incubated for 120 mins in presence of [gamma-33P-ATP] by radiometric scintillation assay relative to control.
Data set [19] addresses Serine/threonine-protein kinase 17B (Homo sapiens, UniProt O94768). As to the kind of experiment: Inhibition of recombinant human DRAK2 using KKRPQRRYSNVF as substrate after 120 mins in presence of [gamma-33ATP] by scintillation counting based radiometry assay. Put shortly: as §1
In data set [20] the target is Serine/threonine-protein kinase SIK2 (Homo sapiens, UniProt Q9H0K1). The data set can be described thus: Inhibition of recombinant human SIK2 (1 to 276 residues) using KKKVSRSGLYRSPSMPENLNRPR as substrate measured after 40 mins in presence of [gamma33P]ATP by radiometric scintillation counting method. A digest of the protocol: as §2
In data set [21] the target is AP2-associated protein kinase 1 (Homo sapiens, UniProt Q2M2I8). The data set can be described thus: Inhibition of human AAK1 using peptide as substrate incubated for 120 mins in presence of [gamma-33ATP] by scintillation counting based radiometry assay. Put shortly:
as §2

MAP/microtubule affinity-regulating kinase 3, sequence (P27448 whole entry, the tested form may be a part): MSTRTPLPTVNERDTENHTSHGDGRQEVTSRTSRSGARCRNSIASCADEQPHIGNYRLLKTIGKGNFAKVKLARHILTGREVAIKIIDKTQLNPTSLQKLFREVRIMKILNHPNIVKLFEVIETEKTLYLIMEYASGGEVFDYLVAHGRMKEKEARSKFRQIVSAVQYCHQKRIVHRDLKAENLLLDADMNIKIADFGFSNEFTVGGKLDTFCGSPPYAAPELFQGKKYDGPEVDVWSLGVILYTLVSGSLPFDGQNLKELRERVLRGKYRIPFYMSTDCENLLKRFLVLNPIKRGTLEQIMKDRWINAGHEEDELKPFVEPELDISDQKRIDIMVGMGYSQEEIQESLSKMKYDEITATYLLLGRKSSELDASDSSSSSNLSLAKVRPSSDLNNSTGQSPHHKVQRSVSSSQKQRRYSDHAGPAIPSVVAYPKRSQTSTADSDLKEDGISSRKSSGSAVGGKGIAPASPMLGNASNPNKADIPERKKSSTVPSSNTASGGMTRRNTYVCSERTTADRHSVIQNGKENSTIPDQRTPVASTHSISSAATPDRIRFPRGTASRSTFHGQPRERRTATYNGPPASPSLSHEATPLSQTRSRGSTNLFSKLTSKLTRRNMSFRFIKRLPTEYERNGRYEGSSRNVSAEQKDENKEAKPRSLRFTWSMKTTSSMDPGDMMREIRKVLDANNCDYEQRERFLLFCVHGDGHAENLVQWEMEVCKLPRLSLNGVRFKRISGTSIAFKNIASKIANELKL
T2 sequence (P29597 whole entry): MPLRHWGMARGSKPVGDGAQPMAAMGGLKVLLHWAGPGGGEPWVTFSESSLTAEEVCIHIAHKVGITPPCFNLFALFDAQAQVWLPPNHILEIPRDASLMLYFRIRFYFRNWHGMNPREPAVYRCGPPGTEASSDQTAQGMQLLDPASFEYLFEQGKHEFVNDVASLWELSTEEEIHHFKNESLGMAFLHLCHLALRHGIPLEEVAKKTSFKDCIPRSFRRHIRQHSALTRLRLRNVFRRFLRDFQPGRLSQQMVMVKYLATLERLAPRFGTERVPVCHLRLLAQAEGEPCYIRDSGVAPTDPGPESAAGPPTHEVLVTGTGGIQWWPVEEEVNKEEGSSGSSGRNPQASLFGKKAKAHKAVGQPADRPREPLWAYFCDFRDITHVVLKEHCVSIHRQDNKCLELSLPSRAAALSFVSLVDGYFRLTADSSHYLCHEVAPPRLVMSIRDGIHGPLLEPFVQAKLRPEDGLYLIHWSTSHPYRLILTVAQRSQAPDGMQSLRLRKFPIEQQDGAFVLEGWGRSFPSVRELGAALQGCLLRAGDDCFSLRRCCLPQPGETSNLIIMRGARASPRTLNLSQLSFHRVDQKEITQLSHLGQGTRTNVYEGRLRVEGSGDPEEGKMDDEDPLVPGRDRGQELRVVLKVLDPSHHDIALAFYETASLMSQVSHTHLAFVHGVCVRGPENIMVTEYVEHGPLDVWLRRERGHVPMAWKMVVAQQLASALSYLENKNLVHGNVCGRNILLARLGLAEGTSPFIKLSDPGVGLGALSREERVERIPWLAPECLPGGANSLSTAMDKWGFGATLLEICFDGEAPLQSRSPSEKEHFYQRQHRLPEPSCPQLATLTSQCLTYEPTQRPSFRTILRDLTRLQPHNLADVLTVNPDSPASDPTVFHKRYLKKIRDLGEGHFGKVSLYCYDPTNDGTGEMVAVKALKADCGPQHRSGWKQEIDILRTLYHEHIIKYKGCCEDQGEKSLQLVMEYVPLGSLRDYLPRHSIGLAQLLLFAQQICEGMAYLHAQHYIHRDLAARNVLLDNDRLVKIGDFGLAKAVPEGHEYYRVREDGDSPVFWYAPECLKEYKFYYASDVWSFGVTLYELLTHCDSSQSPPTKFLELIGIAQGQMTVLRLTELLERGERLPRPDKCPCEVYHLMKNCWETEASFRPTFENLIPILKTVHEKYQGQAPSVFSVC
MAP kinase-interacting serine/threonine-protein kinase 2, sequence (Q9HBH9 whole entry): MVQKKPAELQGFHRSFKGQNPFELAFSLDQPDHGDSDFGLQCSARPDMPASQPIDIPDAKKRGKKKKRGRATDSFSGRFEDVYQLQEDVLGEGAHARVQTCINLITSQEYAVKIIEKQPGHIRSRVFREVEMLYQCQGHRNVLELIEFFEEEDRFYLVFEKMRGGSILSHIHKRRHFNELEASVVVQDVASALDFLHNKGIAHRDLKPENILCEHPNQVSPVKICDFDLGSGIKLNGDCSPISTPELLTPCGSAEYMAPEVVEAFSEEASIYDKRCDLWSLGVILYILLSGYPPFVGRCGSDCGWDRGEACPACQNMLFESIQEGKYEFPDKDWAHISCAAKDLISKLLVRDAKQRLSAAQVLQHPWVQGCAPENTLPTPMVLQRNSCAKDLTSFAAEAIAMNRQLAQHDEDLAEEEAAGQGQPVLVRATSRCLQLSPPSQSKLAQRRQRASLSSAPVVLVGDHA
T1 sequence (P07333 whole entry, the tested form may be a part): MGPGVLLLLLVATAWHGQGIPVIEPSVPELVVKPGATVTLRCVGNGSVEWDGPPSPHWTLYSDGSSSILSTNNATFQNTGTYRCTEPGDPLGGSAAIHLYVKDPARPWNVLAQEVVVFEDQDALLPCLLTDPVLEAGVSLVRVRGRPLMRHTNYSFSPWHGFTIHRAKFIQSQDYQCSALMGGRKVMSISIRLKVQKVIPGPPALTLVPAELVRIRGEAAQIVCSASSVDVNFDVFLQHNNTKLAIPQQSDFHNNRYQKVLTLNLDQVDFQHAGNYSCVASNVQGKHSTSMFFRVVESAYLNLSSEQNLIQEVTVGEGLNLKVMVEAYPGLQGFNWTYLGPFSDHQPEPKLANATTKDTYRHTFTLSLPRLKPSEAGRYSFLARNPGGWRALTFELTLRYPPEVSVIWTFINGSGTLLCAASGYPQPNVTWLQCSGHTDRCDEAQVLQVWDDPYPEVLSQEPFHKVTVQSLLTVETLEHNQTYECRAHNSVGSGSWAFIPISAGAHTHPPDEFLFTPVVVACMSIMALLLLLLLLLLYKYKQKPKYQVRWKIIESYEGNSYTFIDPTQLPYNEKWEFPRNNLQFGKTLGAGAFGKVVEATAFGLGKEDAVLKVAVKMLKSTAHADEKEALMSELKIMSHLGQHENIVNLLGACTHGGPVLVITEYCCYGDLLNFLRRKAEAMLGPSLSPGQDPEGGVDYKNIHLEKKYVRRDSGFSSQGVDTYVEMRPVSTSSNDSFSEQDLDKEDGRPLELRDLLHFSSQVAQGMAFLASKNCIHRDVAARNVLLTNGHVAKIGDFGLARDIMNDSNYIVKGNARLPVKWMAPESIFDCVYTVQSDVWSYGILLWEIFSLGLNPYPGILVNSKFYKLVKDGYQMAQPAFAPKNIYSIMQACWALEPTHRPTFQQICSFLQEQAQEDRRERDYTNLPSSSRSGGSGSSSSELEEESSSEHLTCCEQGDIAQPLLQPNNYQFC
Serine/threonine-protein kinase 32B, sequence (Q9NY57 whole entry): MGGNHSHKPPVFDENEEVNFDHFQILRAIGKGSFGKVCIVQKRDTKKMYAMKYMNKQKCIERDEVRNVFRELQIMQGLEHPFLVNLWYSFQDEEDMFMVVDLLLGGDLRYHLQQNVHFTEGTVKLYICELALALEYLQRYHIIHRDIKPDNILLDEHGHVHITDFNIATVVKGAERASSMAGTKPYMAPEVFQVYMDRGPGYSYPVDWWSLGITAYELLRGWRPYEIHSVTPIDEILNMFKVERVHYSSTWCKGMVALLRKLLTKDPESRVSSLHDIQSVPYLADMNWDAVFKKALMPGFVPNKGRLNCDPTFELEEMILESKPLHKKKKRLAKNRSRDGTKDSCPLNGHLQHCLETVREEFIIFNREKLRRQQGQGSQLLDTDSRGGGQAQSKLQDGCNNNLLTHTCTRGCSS
Receptor tyrosine-protein kinase erbB-2, sequence (P04626 whole entry, the tested form may be a part): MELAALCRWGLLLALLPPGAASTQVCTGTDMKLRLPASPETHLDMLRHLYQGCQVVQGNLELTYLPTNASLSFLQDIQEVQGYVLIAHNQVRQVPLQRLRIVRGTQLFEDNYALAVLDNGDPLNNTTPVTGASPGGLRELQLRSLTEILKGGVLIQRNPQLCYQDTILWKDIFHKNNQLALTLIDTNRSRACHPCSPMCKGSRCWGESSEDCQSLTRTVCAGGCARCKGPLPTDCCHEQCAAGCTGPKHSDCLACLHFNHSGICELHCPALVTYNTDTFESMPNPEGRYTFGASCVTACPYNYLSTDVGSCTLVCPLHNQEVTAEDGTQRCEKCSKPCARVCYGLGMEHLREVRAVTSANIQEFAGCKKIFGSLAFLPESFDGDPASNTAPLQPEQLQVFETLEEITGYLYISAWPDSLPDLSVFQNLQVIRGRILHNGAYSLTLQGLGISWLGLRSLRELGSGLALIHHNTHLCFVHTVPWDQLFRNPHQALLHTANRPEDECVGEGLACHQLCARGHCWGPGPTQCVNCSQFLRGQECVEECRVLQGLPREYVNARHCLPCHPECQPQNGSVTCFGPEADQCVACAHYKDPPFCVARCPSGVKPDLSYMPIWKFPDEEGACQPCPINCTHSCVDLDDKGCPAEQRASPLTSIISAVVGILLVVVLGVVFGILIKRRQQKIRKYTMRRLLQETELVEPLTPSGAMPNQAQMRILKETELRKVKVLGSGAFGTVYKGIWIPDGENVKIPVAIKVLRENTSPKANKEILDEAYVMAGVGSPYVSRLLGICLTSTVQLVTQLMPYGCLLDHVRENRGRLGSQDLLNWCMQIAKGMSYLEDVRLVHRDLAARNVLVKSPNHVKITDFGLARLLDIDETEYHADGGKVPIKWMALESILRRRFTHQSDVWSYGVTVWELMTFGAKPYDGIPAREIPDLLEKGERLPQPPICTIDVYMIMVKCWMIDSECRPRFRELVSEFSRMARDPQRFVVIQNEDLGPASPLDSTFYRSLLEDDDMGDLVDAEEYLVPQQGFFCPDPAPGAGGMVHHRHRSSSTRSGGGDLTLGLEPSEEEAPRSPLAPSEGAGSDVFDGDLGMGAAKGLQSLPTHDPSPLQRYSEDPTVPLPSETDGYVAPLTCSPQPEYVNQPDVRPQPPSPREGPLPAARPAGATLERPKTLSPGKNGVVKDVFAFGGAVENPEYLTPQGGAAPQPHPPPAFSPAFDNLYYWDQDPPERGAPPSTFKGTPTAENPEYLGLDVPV

For the molecule `NS(=O)(=O)c1ccc(CNc2ccnc(Nc3cccc(CN4CCOCC4)c3)n2)cc1`, the IC50 (commonly the concentration that inhibits the measured activity by half) in data set [1] is 5060 nM; in [2] it was greater than 10000 nM; in [3], 276 nM; in data set [4] it was 2740 nM; in data set [5] it was greater than 10000 nM; in data set [6], greater than 10000 nM. Moreover, the IC50 in [8] was greater than 10000 nM; in [10], greater than 10000 nM; in data set [11], greater than 10000 nM; in data set [12], 91 nM. The % control in data set [7] was found to be 54%. In data set [9], the Peff is reported as 4.56 10^-7 cm/s. In data set [13], this molecule registered a Kinetic solubility of 176 µM.

Take `Cc1nn(CC(F)(F)F)cc1Nc1nccc(NCCCNC(=O)C2CCC2)n1`: the half-inhibitory concentration (IC50) in [5] is greater than 10000 nM; in [6], greater than 10000 nM; in data set [14] it was 2870 nM; in data set [8], greater than 10000 nM; in data set [15], greater than 10000 nM; in data set [11] it was greater than 10000 nM. Besides, the Peff in data set [9] is listed as 2.39 10^-6 cm/s. This molecule also gave a Kinetic_solubility in data set [13] of 174.6 µM. Further, the % control in data set [16] was 60%.

As for `O=C(NCCCNc1ccnc(Nc2cccc(NC(=O)N3CCCC3)c2)n1)C1CCC1`, the IC50 is 325 nM in data set [17]; 720 nM in data set [3]; greater than 10000 nM in [5]; 2310 nM in data set [6]; 769 nM in [14]; greater than 10000 nM in data set [8]. Also, the IC50 was 161 nM in data set [19], greater than 10000 nM in data set [11], 481 nM in [20] and 390 nM in data set [21]. Moreover, the % control in data set [18] turned out to be 56%. Also, the Peff in data set [9] is reported as 8.24 10^-8cm/s. In data set [13], the Kinetic solubility was 169 µM.
